Source: ChEMBL document CHEMBL1275308, “Synthesis, analgesic and anti-inflammatory evaluation of some novel quinazoline derivatives” (Eur J Med Chem, 2010)
The source made the active and inactive calls.

Assays:
Rattus norvegicus = test: Antiinflammatory activity in rat assessed as inhibition of formaldehyde-induced paw edema at 100 mg/kg, po qd for 4 days administered 1 hr before formaldehyde challenge measured 2 hrs post formaldehyde challenge relative to untreated control; assay type: functional
Method in brief: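 Rats dosed orally at 100 mg/kg once daily for 4 d, with an indomethacin reference and a vehicle control. Right hind paw volume measured by plethysmometer before challenge. 0.2 mL of 10% w/v formaldehyde injected subplantar 1 h after drug. Paw volume measured 1 and 2 h after injection. Results given as % inhibition versus control; means, ANOVA with Dunnett's test.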

Mus musculus [1] = test: Analgesic activity against heat induced nociception in Swiss albino mouse assessed as increase in latency at 100 mg/kg, po measured 60 mins post compound dose by hot plate method relative to pretreatment level; assay type: functional
Method in brief: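 Mice; test compounds and indomethacin, each at 100 mg/kg orally as a suspension in 1% carboxymethyl cellulose. Six groups of six animals, with a vehicle negative control. Reaction time recorded at 30 min, 1, 2 and 3 h after treatment, cut-off 10 s. Effect expressed as percentage of the pretreatment level. Values are means.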

Mus musculus [2] = test: Toxicity in mouse assessed as incidence of toxic symptoms at 500 mg/kg, po measured 24 hrs post dose; assay type: organism-based; design: dose 500 mg/kg, route oral; conditions: in vivo
Mus musculus [3] = test: Toxicity in mouse assessed as incidence of toxic symptoms at 1000 mg/kg, po measured 24 hrs post dose; assay type: organism-based; design: dose 1000 mg/kg, route oral; conditions: in vivo
Mus musculus [4] = test: Toxicity in mouse assessed as incidence of toxic symptoms at 750 mg/kg, po measured 24 hrs post dose; assay type: organism-based; design: dose 750 mg/kg, route oral; conditions: in vivo
Mus musculus [5] = test: Toxicity in mouse assessed as mortality at 1000 mg/kg, po measured 24 hrs post dose; assay type: organism-based; design: dose 1000 mg/kg, route oral; conditions: in vivo
Mus musculus [6] = test: Toxicity in mouse assessed as mortality at 750 mg/kg, po measured 24 hrs post dose; assay type: organism-based; design: dose 750 mg/kg, route oral; conditions: in vivo
Mus musculus [7] = test: Toxicity in mouse assessed as mortality at 500 mg/kg, po measured 24 hrs post dose; assay type: organism-based; design: dose 500 mg/kg, route oral; conditions: in vivo
Mus musculus [8] = test: Toxicity in mouse assessed as induction of urination at 500 to 1000 mg/kg, po measured within 24 hrs post dose; assay type: organism-based; design: dose 500-1000 mg/kg, route oral; conditions: in vivo
Mus musculus [9] = test: Toxicity in mouse assessed as induction of muscle relaxation at 500 to 1000 mg/kg, po measured within 24 hrs post dose; assay type: organism-based; design: dose 500-1000 mg/kg, route oral; conditions: in vivo
Mus musculus [10] = test: Toxicity in mouse assessed as induction of sedation at 500 to 1000 mg/kg, po measured within 24 hrs post dose; assay type: organism-based; design: dose 500-1000 mg/kg, route oral; conditions: in vivo
Mus musculus [11] = test: Toxicity in mouse assessed as induction of calmness at 500 to 1000 mg/kg, po measured within 24 hrs post dose; assay type: organism-based; design: dose 500-1000 mg/kg, route oral; conditions: in vivo

Row | SMILES | inhibition in vivo at 100 mg/kg (Rattus norvegicus) | Activity (Mus musculus [1]) | Activity (Mus musculus [2]) | Activity (Mus musculus [3]) | Activity (Mus musculus [4]) | Activity (Mus musculus [5]) | Activity (Mus musculus [6]) | Activity (Mus musculus [7]) | Activity (Mus musculus [8]) | Activity (Mus musculus [9]) | Activity (Mus musculus [10]) | Activity (Mus musculus [11])
1 | CC1CCN(c2nc(-c3ccccc3)nc3ccc(I)cc23)CC1 | 56.4% | 85.7% | – | – | – | – | – | – | – | – | – | –
2 | CC1CCN(c2nc(-c3ccc(Cl)cc3)nc3ccc(Br)cc23)CC1 | 55.1% | 85.2% | – | – | – | – | – | – | – | – | – | –
3 | CC1CCN(c2nc(-c3ccccc3)nc3ccccc23)CC1 | 69% | 88% | – | – | – | – | – | – | – | – | – | –
4 | CN1CCN(c2nc(-c3ccc(Cl)cc3)nc3ccc(Br)cc23)CC1 | 20% | inactive | – | – | – | – | – | – | – | – | – | –
5 | O=c1[nH]nc(C2CCN(c3nc(-c4ccccc4)nc4ccccc34)CC2)s1 | 12.7% | 81.5% | Non-toxic | Non-toxic | Non-toxic | Non-toxic | Non-toxic | Non-toxic | – | – | – | –
6 | CN1CCN(c2nc(-c3ccccc3)nc3ccc(I)cc23)CC1 | 39.6% | inactive | – | – | – | – | – | – | – | – | – | –
7 | COc1ccc2c(c1)c(CC(=O)O)c(C)n2C(=O)c1ccc(Cl)cc1 [INDOMETHACIN] | 78.3% | 97.5% | – | – | – | – | – | – | – | – | – | –
8 | S=c1[nH]nc(C2CCN(c3nc(-c4ccccc4)nc4ccccc34)CC2)s1 | 71.3% | 88% | Non-toxic | Non-toxic | Non-toxic | Non-toxic | Non-toxic | Non-toxic | – | – | – | –
9 | c1ccc(-c2nc(N3CCN(c4ccccc4)CC3)c3ccccc3n2)cc1 | 77.4% | 107.3% | Non-toxic | Non-toxic | Non-toxic | Non-toxic | Non-toxic | Non-toxic | Toxic | – | – | –
10 | Brc1ccc2nc(-c3ccccc3)nc(N3CCN(c4ccccc4)CC3)c2c1 | 40.7% | inactive | – | – | – | – | – | – | – | – | – | –
11 | CCOC(=O)C1CCN(c2nc(-c3ccccc3)nc3ccccc23)CC1 | 70.3% | 98.5% | Non-toxic | Non-toxic | Non-toxic | Non-toxic | Non-toxic | Non-toxic | – | – | – | –
12 | Clc1ccc(-c2nc(N3CCN(c4ccccc4)CC3)c3cc(Br)ccc3n2)cc1 | 16.2% | inactive | Non-toxic | Non-toxic | Non-toxic | Non-toxic | Non-toxic | Non-toxic | – | Toxic | Toxic | Toxic
13 | CN1CCN(c2nc(-c3ccccc3)nc3ccccc23)CC1 | 45.2% | 86.2% | – | – | – | – | – | – | – | – | – | –
14 | Brc1ccc2nc(-c3ccccc3)nc(N3CCC(c4ccccc4)CC3)c2c1 | 57.6% | 89.8% | Non-toxic | Non-toxic | Non-toxic | Non-toxic | Non-toxic | Non-toxic | – | – | – | –
15 | Clc1ccc(-c2nc(N3CCC(c4ccccc4)CC3)c3ccccc3n2)cc1 | 53.7% | 87.3% | – | – | – | – | – | – | – | – | – | –
16 | Clc1ccc(-c2nc(N3CCN(c4ccccc4)CC3)c3cc(I)ccc3n2)cc1 | 13.5% | inactive | – | – | – | – | – | – | – | – | – | –
17 | Clc1ccc(-c2nc(N3CCN(c4ccccc4)CC3)c3ccccc3n2)cc1 | 12.6% | inactive | – | – | – | – | – | – | – | – | – | –
18 | CN1CCN(c2nc(-c3ccc(Cl)cc3)nc3ccc(I)cc23)CC1 | 17% | inactive | – | – | – | – | – | – | – | – | – | –
19 | CC1CCN(c2nc(-c3ccc(Cl)cc3)nc3ccccc23)CC1 | 55.1% | inactive | – | – | – | – | – | – | – | – | – | –
20 | Nc1nnc(C2CCN(c3nc(-c4ccccc4)nc4ccccc34)CC2)s1 | 73% | 83.2% | Non-toxic | Non-toxic | Non-toxic | Non-toxic | Non-toxic | Non-toxic | – | Toxic | Toxic | Toxic
21 | CN1CCN(c2nc(-c3ccc(Cl)cc3)nc3ccccc23)CC1 | 37% | inactive | – | – | – | – | – | – | – | – | – | –
22 | CC1CCN(c2nc(-c3ccccc3)nc3ccc(Br)cc23)CC1 | 57.8% | inactive | – | – | – | – | – | – | – | – | – | –
23 | Ic1ccc2nc(-c3ccccc3)nc(N3CCC(c4ccccc4)CC3)c2c1 | 82.5% | 110.2% | Non-toxic | Non-toxic | Non-toxic | Non-toxic | Non-toxic | Non-toxic | Toxic | – | – | –
24 | CC1CCN(c2nc(-c3ccc(Cl)cc3)nc3ccc(I)cc23)CC1 | 45.8% | 82.3% | – | – | – | – | – | – | – | – | – | –
25 | Clc1ccc(-c2nc(N3CCC(c4ccccc4)CC3)c3cc(Br)ccc3n2)cc1 | 50% | 106.1% | Non-toxic | Non-toxic | Non-toxic | Non-toxic | Non-toxic | Non-toxic | Toxic | – | – | –
26 | CN1CCN(c2nc(-c3ccccc3)nc3ccc(Br)cc23)CC1 | 45% | inactive | – | – | – | – | – | – | – | – | – | –
27 | Ic1ccc2nc(-c3ccccc3)nc(N3CCN(c4ccccc4)CC3)c2c1 | 39.2% | inactive | Non-toxic | Non-toxic | Non-toxic | Non-toxic | Non-toxic | Non-toxic | – | Toxic | Toxic | Toxic
28 | c1ccc(-c2nc(N3CCC(c4ccccc4)CC3)c3ccccc3n2)cc1 | 85.3% | 153.8% | Non-toxic | Non-toxic | Non-toxic | Non-toxic | Non-toxic | Non-toxic | – | – | – | –
29 | Clc1ccc(-c2nc(N3CCC(c4ccccc4)CC3)c3cc(I)ccc3n2)cc1 | 41.4% | inactive | – | – | – | – | – | – | – | – | – | –
